The results in this text go back to ChEMBL document CHEMBL4732082, “Development of novel benzimidazole-derived neddylation inhibitors for suppressing tumor growth invitro and invivo” (Eur J Med Chem, 2021).

Assay [1] relates to A549. The assay is described as follows: Antiproliferative activity against human A549 cells assessed as inhibition of cell proliferation at 100 uM incubated for 48 hrs by CCK-8 assay relative to control. The class given is functional. On the set-up: scale not given: the % may be the effect or the level left. In short, it runs like this:
(§1)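 Cells from ATCC, passaged six times, grown in DMEM with 10% FBS and penicillin/streptomycin at 37 °C under 5% CO2. Seeded at 2500 cells/well, cultured overnight, treated 48 h, viability read by CCK-8. Run in triplicate; values are the mean of three experiments.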

The test system of the next assay is NCI-H1299. Description: Antiproliferative activity against human H1299 cells incubated for 48 hrs by CCK-8 assay. The assay is classed as functional, cell-based. To be noted: NCI-H1299, 48 h. In outline: as §1
The subject of a further assay is BEAS-2B. The assay is described as follows: Cytotoxicity against human BEAS-2B cells incubated for 48 hrs by CCK-8 assay. The class given is cell-based. In short, it runs like this: as §1
Assay [2] has as its target T1, NEDD8-activating enzyme E1 regulatory subunit (Homo sapiens) (UniProt Q13564).
T1 sequence (whole entry): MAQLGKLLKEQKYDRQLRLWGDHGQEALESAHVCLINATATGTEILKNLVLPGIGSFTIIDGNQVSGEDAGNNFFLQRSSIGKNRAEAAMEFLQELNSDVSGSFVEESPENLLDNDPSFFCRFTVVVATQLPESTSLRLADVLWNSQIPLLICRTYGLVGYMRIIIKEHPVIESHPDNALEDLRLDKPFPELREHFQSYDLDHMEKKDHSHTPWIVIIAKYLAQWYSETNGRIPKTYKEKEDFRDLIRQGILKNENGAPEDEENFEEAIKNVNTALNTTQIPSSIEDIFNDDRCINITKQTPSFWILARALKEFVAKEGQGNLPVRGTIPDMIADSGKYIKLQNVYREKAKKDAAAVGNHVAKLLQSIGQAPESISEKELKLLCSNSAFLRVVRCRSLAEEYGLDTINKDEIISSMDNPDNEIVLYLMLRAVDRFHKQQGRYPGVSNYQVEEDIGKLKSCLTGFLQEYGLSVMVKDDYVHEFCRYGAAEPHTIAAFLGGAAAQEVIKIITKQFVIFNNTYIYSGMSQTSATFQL
The assay is described as follows: Inhibition of NAE-mediated neddylation in human A549 cells assessed as suppression of cullin4a-Nedd8 adduct formation at 12.5 to 25 uM measured after 6 to 12 hrs by Western blot analysis. The assay is classed as cell-based. The following applies: dose 12.5-25 µM, time 6-12 hrs. In short, it runs like this:
(§2)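 A549 cells were treated 6 or 12 h with graded concentrations (4.5–75 μM) against a 0.1% DMSO control. Cells were washed in cold PBS, lysed in RIPA on ice and cleared by centrifugation, and protein was normalized. Cullin-Nedd8 was resolved on non-reducing SDS-PAGE and Wee1/p27 under reducing conditions, then detected by Western blot.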

Assay [3] concerns the target T1, NEDD8-activating enzyme E1 regulatory subunit (Homo sapiens). Description: Inhibition of NAE-mediated UBE2M neddylation in human A549 cells at 12.5 to 25 uM measured after 6 to 12 hrs by Western blot analysis. The class given is cell-based. To be noted: dose 12.5-25 µM, time 6-12 hrs. In outline:
as §2

The test system of assay [4] is A549. The assay is described as follows: Induction of apoptosis in human A549 cells assessed as increase in ratio of early and late apoptotic cells at 10 to 40 uM after 48 hrs by Annexin V-FITC/PI double staining based flow cytometric analysis (reference value: 2.6%). The class given is functional. To be noted: dose 10-40 µM.
The subject of assay [5] is A549. The assay is described as follows: Induction of cellular senescence in human A549 cells at 10 uM by SA-beta-gal-staining based assay. The class given is functional, cell-based.
In assay [6] the test system is A549. The assay is described as follows: Antitumor activity against human A549 cells xenografted in nude mouse assessed as decrease in tumor weight at 30 mg/kg, ip qd for 5 days on and 2 days off dosing and measured after 24 days post-treatment. The class given is functional, organism-based. The following applies: time 24.0 day. In short, it runs like this:
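Female nude mice were inoculated subcutaneously with 2×10^6 A549 cells in 0.1 mL PBS. At tumor volume 70–100 mm³, mice were randomized into 5 groups of 6. Dosing was ip or oral gavage, once daily on a 5-days-on/2-days-off schedule, with 10% 2-hydroxypropyl-β-cyclodextrin/water as vehicle control. Body weight and tumor volume were measured every two days; tumors were weighed at sacrifice. Significance by two-tailed Student's t-test.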

Assay [7] has as its system A549. The assay is described as follows: Induction of apoptosis in human A549 cells assessed as live cells at 10 uM after 48 hrs by Annexin V-FITC/PI double staining based flow cytometric analysis (reference value: 91.8%). The class given is functional.
In assay [8] the test system is A549. Description: Induction of apoptosis in human A549 cells assessed as live cells at 20 uM after 48 hrs by Annexin V-FITC/PI double staining based flow cytometric analysis (reference value: 91.8%). The class given is functional.
In assay [9] the test system is A549. Description: Induction of apoptosis in human A549 cells assessed as late apoptotic cells at 20 uM after 48 hrs by Annexin V-FITC/PI double staining based flow cytometric analysis (reference value: 4.62%). The assay is classed as functional.
The subject of assay [10] is A549. The assay is described as follows: Induction of apoptosis in human A549 cells assessed as necrotic cells at 20 uM after 48 hrs by Annexin V-FITC/PI double staining based flow cytometric analysis (reference value: 1.57%). The class given is functional.
In assay [11] the test system is A549. The assay is described as follows: Induction of apoptosis in human A549 cells assessed as live cells at 40 uM after 48 hrs by Annexin V-FITC/PI double staining based flow cytometric analysis (reference value: 91.8%). The class given is functional.
For assay [12], the system named is A549. Description: Induction of apoptosis in human A549 cells assessed as early apoptotic cells at 40 uM after 48 hrs by Annexin V-FITC/PI double staining based flow cytometric analysis (reference value: 2.04%). The class given is functional.

The source made the active and inactive calls. The calls are words filed in the database; no cut-off is given here.

With `CCOc1nc2cccc(C(=O)NCCc3ccc(Cl)cc3Cl)c2n1Cc1ccc(-c2ccccc2-c2nnn[nH]2)cc1`, the Activity with A549 [1] is 83.9%; with A549 [4], 35.81%; with A549 [7] it was 91.8%; in the assay on A549 [8], 72.6%; in the assay with A549 [9], 7.03%; with A549 [10] it was 1.91%. In addition, the Activity with A549 [11] came to 63.2%; in the assay with A549 [12] it was 32.1%. Also, the IC50 worked out at 21.8 µM in the assay on NCI-H1299 and 79.4 µM in the assay on BEAS-2B. The inhibition result in [2] and in assay [3] was “Active” throughout. For the same molecule, the result in the assay on A549 [5] and in the assay on A549 [6] was Active.
